The source made the active and inactive calls. No cut-off for these calls is given here.
Experiments:
H9c2 [1] = test: Cardioprotective activity against rat H9c2 cells assessed as reduction in H2O2-induced cell death at 20 uM incubated for 24 hrs followed by H2O2 stimulation and measured after 2 hrs by MTT assay; format: functional, cell-based
In short: (§1)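 Serum-starved H9c2 cells in DMEM/F12 with 10% FBS were seeded at 5×10^3 cells/well and attached overnight. They were pretreated 24 h with compound at 2.5, 5, 10 or 20 µM, then exposed to 250 µM H2O2 for 2 h. MTT (4 mg/mL) ran 4 h at 37 °C, formazan was dissolved in DMSO, and OD was read at 490 nm. Viability is % of untreated control, from three independent experiments, mean ± SD.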

H9c2 [2] = test: Cytotoxicity against rat H9c2 cells assessed as reduction in cell viability at 0.1 to 100 uM incubated for 24 hrs by MTT assay; format: cell-based; details: h9c2, 24 h
In short: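 H9c2 cells were seeded at 5×10^3 cells/well, attached overnight and given compound at 0.1, 1, 10 or 100 µM for 24 h, with 0.01% DMSO medium as control. Compounds were DMSO stocks diluted in medium. MTT (4 mg/mL, 4 h, 37 °C) was read at OD 490 nm after DMSO solubilisation. Viability is % of control, from three experiments.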

H9c2 [3] = test: Cardioprotective activity against rat H9c2 cells assessed as reduction in H2O2-induced cell death at 2.5 uM incubated for 24 hrs followed by H2O2 stimulation and measured after 2 hrs by MTT assay; format: functional, cell-based; in short: as §1
H9c2 [4] = test: Cardioprotective activity against rat H9c2 cells assessed as reduction in H2O2-induced cell death at 10 uM incubated for 24 hrs followed by H2O2 stimulation and measured after 2 hrs by MTT assay; format: functional, cell-based; in short: as §1
H9c2 [5] = test: Cardioprotective activity against rat H9c2 cells assessed as reduction in H2O2-induced LDH release at 10 uM incubated for 24 hrs followed by H2O2 stimulation and measured after 2 hrs by LDH release assay; format: functional, cell-based
In short: (§2)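 Cells were cultured in DMEM/F12 with 10% FBS and serum-starved, then pre-incubated 24 h with compound at 10 or 20 µM before 2 h with 250 µM H2O2. LDH release rate was measured with a cytotoxicity detection kit by absorbance at 490 nm. Three independent experiments, mean ± SD, one-way ANOVA with Tukey test.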

H9c2 [6] = test: Cardioprotective activity against rat H9c2 cells assessed as reduction in H2O2-induced LDH release at 20 uM incubated for 24 hrs followed by H2O2 stimulation and measured after 2 hrs by LDH release assay; format: functional, cell-based; in short: as §2
H9c2 [7] = test: Cardioprotective activity against rat H9c2 cells assessed as reduction in H2O2-induced cell death at 5 uM incubated for 24 hrs followed by H2O2 stimulation and measured after 2 hrs by MTT assay; format: functional, cell-based; in short: as §1
H9c2 [8] = test: Increase in H2O2-induced Nrf2 expression in rat H9c2 cells at 20 uM incubated for 24 hrs followed by H2O2 stimulation and measured after 2 hrs by Western blot analysis; format: functional, cell-based
In short: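 Pretreatment was 20 µM for 24 h, then 250 µM H2O2 for 2 h. Cytoplasmic and nuclear fractions were extracted for Western blot: 5% milk/TBS-0.1% Tween blocking 2 h, primary antibodies overnight at 4 °C, HRP anti-rabbit secondary (1:5000) 2 h. Signals were normalised to Lamin B1 (nuclear) or GAPDH (cytoplasmic), n=3, mean ± SD.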

H9c2 [9] = test: Inhibition of H2O2-induced ROS accumulation in rat H9c2 cells at 10 uM incubated for 24 hrs followed by H2O2 stimulation and measured after 2 hrs by DHE staining based fluorescence microscopy; format: functional, cell-based
In short: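 H9c2 cells at 2.5×10^5 cells/well attached overnight, were preincubated 24 h with 10 µM, then given H2O2 (250 µM) for 2 h. Dihydroethidium (5 µM) was loaded for 30 min at 37 °C. Ethidium fluorescence (ex 488/em […] nm) was imaged by fluorescence microscopy at 200×.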

[10] = target: T1, Nuclear factor erythroid 2-related factor 2 (Rattus norvegicus) (UniProt O54968); test: Activation of Nrf2 in rat H9c2 cells assessed as induction of Nrf2 nuclear translocation incubated for 24 hrs followed by H2O2 stimulation and measured after 2 hrs by Western blot analysis; format: cell-based
T1 sequence (whole entry): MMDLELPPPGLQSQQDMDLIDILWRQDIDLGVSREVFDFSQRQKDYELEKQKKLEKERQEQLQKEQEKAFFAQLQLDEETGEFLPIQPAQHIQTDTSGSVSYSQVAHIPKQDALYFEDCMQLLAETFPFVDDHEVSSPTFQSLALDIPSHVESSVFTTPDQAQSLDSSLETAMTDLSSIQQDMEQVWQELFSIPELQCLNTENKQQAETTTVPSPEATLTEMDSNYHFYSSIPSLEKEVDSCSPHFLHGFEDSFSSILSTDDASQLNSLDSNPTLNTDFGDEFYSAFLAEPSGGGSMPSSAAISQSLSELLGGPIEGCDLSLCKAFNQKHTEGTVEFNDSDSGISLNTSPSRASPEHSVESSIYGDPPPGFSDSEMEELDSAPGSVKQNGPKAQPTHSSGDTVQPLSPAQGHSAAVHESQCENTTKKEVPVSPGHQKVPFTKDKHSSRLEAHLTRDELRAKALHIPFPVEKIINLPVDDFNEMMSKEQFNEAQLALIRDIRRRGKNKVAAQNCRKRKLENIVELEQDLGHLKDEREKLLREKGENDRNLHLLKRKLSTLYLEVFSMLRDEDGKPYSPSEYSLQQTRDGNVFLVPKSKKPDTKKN

[11] = target: T1, Nuclear factor erythroid 2-related factor 2 (Rattus norvegicus); test: Activation of Nrf2 in rat H9c2 cells assessed as upregulation of HO1 incubated for 24 hrs followed by H2O2 stimulation and measured after 2 hrs by Western blot analysis; format: cell-based
[12] = target: T1, Nuclear factor erythroid 2-related factor 2 (Rattus norvegicus); test: Activation of Nrf2 in rat H9c2 cells assessed as upregulation of NQO1 incubated for 24 hrs followed by H2O2 stimulation and measured after 2 hrs by Western blot analysis; format: cell-based
[13] = target: T1, Nuclear factor erythroid 2-related factor 2 (Rattus norvegicus); test: Activation of Nrf2 in rat H9c2 cells assessed as induction of Nrf2 nuclear translocation at 10 uM incubated for 24 hrs followed by H2O2 stimulation and measured after 2 hrs by Western blot analysis; format: cell-based
[14] = target: T1, Nuclear factor erythroid 2-related factor 2 (Rattus norvegicus); test: Activation of Nrf2 in rat H9c2 cells assessed as upregulation of HO1 at 10 uM incubated for 24 hrs followed by H2O2 stimulation and measured after 2 hrs by Western blot analysis; format: cell-based
[15] = target: T1, Nuclear factor erythroid 2-related factor 2 (Rattus norvegicus); test: Activation of Nrf2 in rat H9c2 cells assessed as upregulation of NQO1 at 10 uM incubated for 24 hrs followed by H2O2 stimulation and measured after 2 hrs by Western blot analysis; format: cell-based

CC(C)(C)c1cccc2c1OS(=O)(=O)N=C2
Activity (H9c2 [1]): inactive

O=S1(=O)N=Cc2cc(Br)ccc2O1
Activity (H9c2 [1]): Active | Activity (H9c2 [2]): Non-Toxic | Activity (H9c2 [3]): inactive | Activity (H9c2 [4]): Active | Activity (H9c2 [5]): inactive | Activity (H9c2 [6]): Active

O=S1(=O)N=Cc2c(F)cccc2O1
Activity (H9c2 [1]): Active

O=S1(=O)N=Cc2cc(Cl)ccc2O1
Activity (H9c2 [1]): Active

CCN(CC)c1ccc2c(c1)OS(=O)(=O)N=C2
Activity (H9c2 [1]): Active

O=S1(=O)N=Cc2c(ccc3ccccc23)O1
Activity (H9c2 [1]): Active

O=S1(=O)N=Cc2ccc(Cl)cc2O1
Activity (H9c2 [1]): Active | Activity (H9c2 [2]): Non-Toxic | Activity (H9c2 [3]): inactive | Activity (H9c2 [7]): Active | Activity (H9c2 [4]): Active | Activity (H9c2 [5]): Active | Activity (H9c2 [6]): Active | Activity (H9c2 [8]): Active | inhibition (H9c2 [9]): Active | Activity [10]: Dose-dependent effect | Activity [11]: Dose-dependent effect | Activity [12]: Dose-dependent effect | Activity [13]: Active | Activity [14]: Active | Activity [15]: Active

COc1ccc2c(c1)OS(=O)(=O)N=C2
Activity (H9c2 [1]): Active

COc1ccc2c(c1)C=NS(=O)(=O)O2
Activity (H9c2 [1]): Active

O=S1(=O)N=Cc2cccc(F)c2O1
Activity (H9c2 [1]): Active

O=S1(=O)N=Cc2cccc(Cl)c2O1
Activity (H9c2 [1]): Active

COc1cccc2c1OS(=O)(=O)N=C2
Activity (H9c2 [1]): Active

O=c1cc(-c2ccc(O)c(O)c2)oc2cc(O)cc(O)c12
Activity (H9c2 [1]): Active | Activity (H9c2 [3]): inactive | Activity (H9c2 [4]): Active | Activity [13]: Active | Activity [14]: Active | Activity [15]: Active

Cc1ccc2c(c1)OS(=O)(=O)N=C2
Activity (H9c2 [1]): Active

O=S1(=O)N=Cc2ccccc2O1
Activity (H9c2 [1]): Active

Cc1ccc2c(c1)C=NS(=O)(=O)O2
Activity (H9c2 [1]): Active

O=S1(=O)N=Cc2ccc(F)cc2O1
Activity (H9c2 [1]): Active | Activity (H9c2 [2]): Non-Toxic | Activity (H9c2 [3]): inactive | Activity (H9c2 [4]): Active | Activity (H9c2 [5]): inactive | Activity (H9c2 [6]): Active

Reference: ChEMBL document CHEMBL4312000, “Discovery of coumarin-derived imino sulfonates as a novel class of potential cardioprotective agents” (Eur J Med Chem, 2019)
